# Measured values published in ChEMBL document CHEMBL2176886, “Anti-AIDS agents 90. novel C-28 modified bevirimat analogues as potent HIV maturation inhibitors” (J Med Chem, 2012).
# The source made the active and inactive calls. The calls are words filed in the database; no cut-off is given here.
# Legend:
# [1] = system: Human immunodeficiency virus 1; assay: Antiviral activity against HIV1 infected in human TZM-bl cells assessed as reduction of viral entry after 48 hrs by luciferase reporter gene assay; assay type: functional, organism-based
# Method in brief: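 Single-round infection of TZM-bl cells (HeLa clone expressing CD4/CCR5 with HIV-1 LTR-driven firefly luciferase) with HIV-1 at 200 TCID50 mixed with test samples. After 48 h, medium was replaced with Bright-Glo reagent and luminescence read. IC50 is the concentration giving 50% RLU reduction versus virus-control wells after background subtraction.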
# [2] = system: Human immunodeficiency virus 1; assay: Antiviral activity against HIV1 NL4-3 infected in human MT4 cells assessed as p24 antigen level at 10 uM after 4 days by ELISA; assay type: functional, organism-based
Compound,Activity [1],Activity [2]
C=C(C)[C@@H]1CC[C@]2(C(=O)ON3C(=O)CCC3=O)CC[C@]3(C)[C@H](CC[C@@H]4[C@@]5(C)CC[C@H](O)C(C)(C)[C@@H]5CC[C@]43C)[C@@H]12,inactive,inactive
C=C(C)[C@@H]1CC[C@]2(C(=O)N3CCC(CCCC(=O)NCCCN4CCOCC4)CC3)CC[C@]3(C)[C@H](CC[C@@H]4[C@@]5(C)CC[C@H](O)C(C)(C)[C@@H]5CC[C@]43C)[C@@H]12,inactive,inactive
C=C(C)[C@@H]1CC[C@]2(C(=O)OCCOCCOCCOCCO)CC[C@]3(C)[C@H](CC[C@@H]4[C@@]5(C)CC[C@H](O)C(C)(C)[C@@H]5CC[C@]43C)[C@@H]12,inactive,inactive
C=C(C)[C@@H]1CC[C@]2(C(=O)O)CC[C@]3(C)[C@H](CC[C@@H]4[C@@]5(C)CC[C@H](O)C(C)(C)[C@@H]5CC[C@]43C)[C@@H]12,Active,
C=C(C)[C@@H]1CC[C@]2(C(=O)OCOCCOC)CC[C@]3(C)[C@H](CC[C@@H]4[C@@]5(C)CC[C@H](OCOCCOC)C(C)(C)[C@@H]5CC[C@]43C)[C@@H]12,inactive,inactive
C=C(C)[C@@H]1CC[C@]2(C(=O)N3CCC(CCCC(=O)NCCN4CCOCC4)CC3)CC[C@]3(C)[C@H](CC[C@@H]4[C@@]5(C)CC[C@H](O)C(C)(C)[C@@H]5CC[C@]43C)[C@@H]12,inactive,inactive
C=C(C)[C@@H]1CC[C@]2(C(=O)OCCCc3ccccc3)CC[C@]3(C)[C@H](CC[C@@H]4[C@@]5(C)CC[C@H](O)C(C)(C)[C@@H]5CC[C@]43C)[C@@H]12,inactive,inactive
C=C(C)[C@@H]1CC[C@]2(C(=O)OCCCCCC(=O)OCC)CC[C@]3(C)[C@H](CC[C@@H]4[C@@]5(C)CC[C@H](O)C(C)(C)[C@@H]5CC[C@]43C)[C@@H]12,inactive,inactive
C=C(C)[C@@H]1CC[C@]2(C(=O)N3CCN(CCCCC(=O)O)CC3)CC[C@]3(C)[C@H](CC[C@@H]4[C@@]5(C)CC[C@H](O)C(C)(C)[C@@H]5CC[C@]43C)[C@@H]12,inactive,inactive
C=C(C)[C@@H]1CC[C@]2(C(=O)N3CCC(CCCC(=O)N4CCOCC4)CC3)CC[C@]3(C)[C@H](CC[C@@H]4[C@@]5(C)CC[C@H](O)C(C)(C)[C@@H]5CC[C@]43C)[C@@H]12,inactive,inactive
C=C(C)[C@@H]1CC[C@]2(C(=O)OCOC)CC[C@]3(C)[C@H](CC[C@@H]4[C@@]5(C)CC[C@H](OCOC)C(C)(C)[C@@H]5CC[C@]43C)[C@@H]12,inactive,inactive
C#CCOC(=O)[C@]12CC[C@@H](C(=C)C)[C@@H]1[C@H]1CC[C@@H]3[C@@]4(C)CC[C@H](O)C(C)(C)[C@@H]4CC[C@@]3(C)[C@]1(C)CC2,inactive,inactive
C=C(C)[C@@H]1CC[C@]2(C(=O)N3CCN(CCCC(=O)O)CC3)CC[C@]3(C)[C@H](CC[C@@H]4[C@@]5(C)CC[C@H](O)C(C)(C)[C@@H]5CC[C@]43C)[C@@H]12,inactive,inactive
C=C(C)[C@@H]1CC[C@]2(C(=O)OCOCCOC)CC[C@]3(C)[C@H](CC[C@@H]4[C@@]5(C)CC[C@H](O)C(C)(C)[C@@H]5CC[C@]43C)[C@@H]12,inactive,inactive
C=C(C)[C@@H]1CC[C@]2(C(=O)N3CCC(CCCC(=O)NC)CC3)CC[C@]3(C)[C@H](CC[C@@H]4[C@@]5(C)CC[C@H](O)C(C)(C)[C@@H]5CC[C@]43C)[C@@H]12,inactive,inactive
C=C(C)[C@@H]1CC[C@]2(C(=O)OCCCCCCCC)CC[C@]3(C)[C@H](CC[C@@H]4[C@@]5(C)CC[C@H](O)C(C)(C)[C@@H]5CC[C@]43C)[C@@H]12,inactive,inactive
C=C(C)[C@@H]1CC[C@]2(C(=O)O)CC[C@]3(C)[C@H](CC[C@@H]4[C@@]5(C)CC[C@H](OCOC)C(C)(C)[C@@H]5CC[C@]43C)[C@@H]12,inactive,inactive
